AI-2 QS mod: Vibrio harveyi AI-2 quorum sensing modulators, primary screen, JMH597 strain, luminescence/OD600 ratio; 0.4% of 300,000 active; activity change, % at 7.5 µM; Vibrio harveyi JMH597 AI-2 luminescence/OD600 ratio, 9 h; active compounds read low; strain lacks LuxN and CqsS sensors; 0 = neutral-control median; in the data active = activity change below about -75%, passing the limit was not always enough; inconclusive = no clear call, values can overlap the other calls;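 also: luminescence divided by OD600 gain over 9 h not by final OD600 alone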
core dimer inh: inhibitors of HCV core protein dimerization, primary screen, biochemical, TR-FRET, high-throughput; AID 1899, 2009; 0.33% of 300,000 active; inhibition, % at 5 µM; TR-FRET GST/Flag-core106 dimerization, 1536-well;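 active = inhibition above the mean of all tested compounds plus 3 SD, set per screening campaign, cut at about 45% in these data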
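Assay system: tagged HCV core106 pair (GST and Flag); medium: KF-containing HEPES buffer, pH 7.45, DTT, CHAPS, BSA; also added: Eu donor and XL665 acceptor anti-tag antibodies; dosing: 5 µM single dose; timing: compound-protein-antibody incubation 4 h at 22.5 °C; signal: TR-FRET 671 and 617 nm emission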
PHOSPHO1 block: PubChem AID 1565 | inhibition, % at 13.3 µM | recombinant PHOSPHO1, absorbance phosphatase assay | Phosphoethanolamine/phosphocholine phosphatase (Homo sapiens), Q8TCT1 | 1.1% of 290,000 active; in the data active = inhibition above about 60%
Target sequence (Q8TCT1 whole entry, looked up): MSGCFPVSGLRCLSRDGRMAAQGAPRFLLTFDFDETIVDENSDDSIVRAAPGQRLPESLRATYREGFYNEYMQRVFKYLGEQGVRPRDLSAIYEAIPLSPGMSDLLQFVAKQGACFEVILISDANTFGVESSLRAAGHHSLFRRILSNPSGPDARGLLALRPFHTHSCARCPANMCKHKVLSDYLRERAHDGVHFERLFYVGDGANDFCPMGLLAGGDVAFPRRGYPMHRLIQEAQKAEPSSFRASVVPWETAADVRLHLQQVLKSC
ALR H2O2 inh: inhibitors of human ALR sulfhydryl oxidase, primary screen, biochemical, H2O2 detection, HRP-luminol luminescence, single point; FAD-linked sulfhydryl oxidase ALR (Homo sapiens), P55789; purified ALR, DTT oxidation; inhibition, % (concentration not given with the values); 3.8% of 290,000 active; AID 485317, 2010;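 active = mean replicate inhibition above about 79%, with every replicate also reaching it, limit read from the data; inconclusive = only one of the two criteria met; inactive = mean below limit and not every replicate reaching it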
Target sequence (P55789 whole entry, looked up): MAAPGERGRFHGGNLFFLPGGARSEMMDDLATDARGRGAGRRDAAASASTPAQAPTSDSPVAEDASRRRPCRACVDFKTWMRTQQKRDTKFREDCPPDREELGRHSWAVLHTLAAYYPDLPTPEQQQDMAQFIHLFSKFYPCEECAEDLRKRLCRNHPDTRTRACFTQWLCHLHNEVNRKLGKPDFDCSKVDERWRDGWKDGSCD
HSF-1 act: HSF-1 activators, primary screen, NIH3T3-HGL cells, MG132 stress, luminescence, single point; NIH3T3-HGL HSF-1 luciferase reporter, 8 h; 100% = twice DMSO control signal; activation, % at 9 µM; 1.7% of 300,000 active;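 active = mean replicate activation of at least 50% with a set share of replicates each reaching 50%; inconclusive = only one of those two conditions met; inactive = mean below 50% and too few replicates reaching it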;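 also: 0% = median of the neutral control wells and 100% = twice that signal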
HSF1 inhib: HSF1 inhibitors in luciferase reporter cells, primary screen, cell-based, NIH3T3, luminescence. NIH3T3-HGL HSE-luciferase, MG132-induced, luminescence 8 h; active compounds read low. activity change, negative = inhibition, % at 7.5 µM (by protocol). 0.77% of 300,000 active;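 active = more than half of replicate wells show activity change below -50%, luminescence cut by over half; inconclusive = some wells, but at most half, below -50%; inactive = no replicate well below -50%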;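 also: luciferase reports HSF-1 transcriptional activity via heat shock element; 0% = median of DMSO wells and -100% = zero luminescence signal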
* marks the source's active call; other numbers are inactive results; ? = inconclusive; nt = no result shown. An excerpt weighted towards active compounds, which were near 6.8% of everything screened.

SMILES	AI-2 QS mod	core dimer inh	PHOSPHO1 block	ALR H2O2 inh	HSF-1 act	HSF1 inhib
C=CCOc1ccc(/C=N/N2C(=O)C(CC(=O)Nc3ccc(F)cc3F)SC2=NC)cc1 (stereo not given)	9	1	-19	nt	54*	29
COC(=O)C1CCCCN1C(=O)c1cc(COc2cccc3cccnc23)on1 (stereo not given)	30	-20	14	-10	2	-2
COc1ccccc1CNCc1cccc(Oc2ccccc2)c1	7	0	29	nt	-2	-2
Cc1ccc(NCc2nnc(SCC(=O)OC3CCCCC3)o2)c(C)c1	36	6	10	98*	9	3
COc1ccc(N(CC(=O)Nc2cccc(C(=O)O)c2)S(=O)(=O)c2c(C)noc2C)cc1	nt	-1	50	-9	nt	nt
CC1(C)SC2c3ccccc3C(=O)N2[C@@H]1C(=O)O (stereo not given in full)	20	8	14	nt	2	1
COc1cccc(-c2nc(=S)c3c(o2)CCCC3)c1	8	3	61*	50	22	16
Cc1ccc(CSc2nnc(-c3ccccc3N)c(=O)[nH]2)cc1	-1	1	102*	-1	4	15
COc1ccc(N2CCN(C(=O)c3cccc(NC4=NC5CS(=O)(=O)CC5S4)c3)CC2)cc1 (stereo not given)	27	-1	34	93*	-6	-2
C[N+](C)(C)CCCN1C(=O)CCCC1=O	12	4	9	-10	-4	-5
COc1cccc(NC(=S)NNC(=O)CCn2cc([N+](=O)[O-])cn2)c1	4	-1	-77	83*	15	-3
CN(C)CCNCCCOc1ccccc1-c1ccccc1	7	0	41	-7	-21	2
O=C(NCc1ccccc1Br)C1CCCO1 (stereo not given)	34	-1	1	-29	-9	-8
O=C1c2cccc([N+](=O)[O-])c2C(=O)N1C1CCCCC1	12	-3	19	98*	6	-6
CCN(CC)S(=O)(=O)c1cccc(C(=O)N/N=C/c2ccccc2OCC(=O)O)c1	30	11	-34	4	12	3
Cc1cc(=O)oc2cc(NC(=O)C(C)Oc3cccc(Cl)c3)ccc12 (stereo not given)	5	5	nt	nt	8	-6
Cc1cc(C)c2sc(NC(=O)c3ccc([N+](=O)[O-])o3)nc2c1	-86*	4	31	-14	77*	54
COc1ccc(-c2cc(C(=O)N/N=C/c3ccc4c(c3)OCO4)c3ccccc3n2)c(OC)c1	22	31	28	-6	2	2
Oc1ccccc1C(Nc1nccs1)c1ccc2cccnc2c1O (stereo not given)	?	-2	27	-5	-64	-57*
O=[N+]([O-])c1ccccc1CNC(Cc1ccccc1)c1ccccc1 (stereo not given)	12	6	7	-1	0	-4
O=C(CCn1ccnc1)Nc1ccc2ccccc2c1	12	-2	20	nt	-6	-1
COC(=O)C1CCN(C(=O)CN2C(=O)NC(CCc3ccccc3)C2=O)CC1 (stereo not given)	15	-3	-18	99*	-16	-2
O=C(O)c1ccccc1/C=N/n1c(C2CCCCC2)n[nH]c1=S	14	1	-111	98*	8	7
CC(=O)c1ccc(NC(=S)NCCc2cccc(Cl)c2)cc1	5	10	25	0	30	19
Cc1nn(-c2ccccc2Cl)c(Cl)c1/C=N/Nc1nc2ccccc2s1	6	3	2	-4	-86	-84*
SMILES	AI-2 QS mod	core dimer inh	PHOSPHO1 block	ALR H2O2 inh	HSF-1 act	HSF1 inhib
COc1cc(/C=C2\CCCc3c2nc2ccccc2c3C(=O)O)cc(OC)c1O	20	-4	38	99*	-3	-3
CCc1cc(C(=O)N(C)CC(=O)N(CC(C)C)c2c(N)n(CC(C)C)c(=O)[nH]c2=O)sc1C	10	12	31	3	0	1
O=C1c2cccc3cccc(c23)C(=O)C1(O)O	13	-33	nt	99*	20	14
CCCc1ccc(-c2cc(N)n[nH]2)cc1	12	-2	-16	99*	2	4
CC1(C)CC(=O)C2=C(C1)Nc1ccccc1NC2c1cccnc1 (stereo not given)	18	-4	7	?	-25	-9
CCOC(=O)N1CCN(CC(O)c2ccc3c(c2)CCN3)CC1 (stereo not given)	-10	-3	6	82*	3	1
CCC(C)[C@H](NC(=O)NCc1cccc(OC)c1)C(=O)O (stereo not given in full)	14	1	14	-19	-86	-83*
CC(C)(CO)[C@@H](O)C(=O)NCCC(=O)O	nt	4	nt	-9	nt	nt
COc1cccc(N2CCN(C(=O)Nc3ccccc3Cl)CC2)c1	34	-3	48	87*	18	0
CC(=O)c1ccc(S(=O)(=O)N(C)CC(=O)NCC2CCCCC2)cc1	22	0	15	-6	5	-5
CCOC(=O)C(=O)NNc1ccc(C)cc1	-5	-21	-4	100*	-5	-7
N#CCc1ccc(Oc2ncc(C(F)(F)F)cc2Cl)cc1	3	-2	16	-1	4	3
COCCn1c(C)cc(C(=O)COC(=O)c2cc3c(s2)CCC3)c1C	23	79*	26	45	22	19
O=C(CCN1CCCCC1)N/N=C/c1ccc(Br)cc1	30	-2	2	0	2	10
COc1ccccc1N1C(=N)S/C(=C\c2ccc(-c3ccccc3C(=O)O)o2)C1=O	8	-13	2	98*	8	-4
c1ccc(CNc2ncnc3sc4c(c23)CCCC4)nc1	5	-2	-34	96*	0	2
CCOc1ccc(C(=O)NCc2ccncc2)cc1OCC	7	-4	-39	-11	-64	-61*
COc1cc(O)c(C(CCN2CCOCC2)c2ccc(N(C)C)cc2)c(OC)c1 (stereo not given)	-3	-6	31	99*	-4	1
O=C(NCc1nc(-c2ccc(Cl)cc2)no1)c1ccco1	nt	-4	-13	10	56*	13
CC(=O)C1C(=O)CC(C)(O)C(C(C)=O)C1c1ccc(N(C)C)cc1 (stereo not given)	22	-1	2	98*	-1	-1
Cc1cccc(NCc2ccccc2O)c1C	20	1	12	99*	-7	-2
COCCNC(=S)Nc1ccc(Cl)c(Cl)c1	8	8	64*	-6	6	5
O=C(CCCn1c(SCC(=O)c2ccc(O)c(O)c2)nc2ccccc2c1=O)NCC1CCCO1 (stereo not given)	15	3	21	99*	nt	nt
O=C(O)C1C2C=CC(C2)C1C(=O)NCc1cccs1 (stereo not given)	9	-3	32	3	0	-4
